Hits are enriched below; roughly 1.4% of the tested compounds scored in any of these assays.
FXIIa inh – blocks human coagulation factor XIIa protease activity | inhibition, % at 5 µM | P00748 | actives 0.3% (n = 220,000) | purified FXIIa, Boc-QGR-AMC fluorogenic substrate, 2 h; in the data active = inhibition above about 40%;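 note: 0% = enzyme with no compound and 100% = blank without enzyme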
Target sequence (P00748 20-372 limits assumed): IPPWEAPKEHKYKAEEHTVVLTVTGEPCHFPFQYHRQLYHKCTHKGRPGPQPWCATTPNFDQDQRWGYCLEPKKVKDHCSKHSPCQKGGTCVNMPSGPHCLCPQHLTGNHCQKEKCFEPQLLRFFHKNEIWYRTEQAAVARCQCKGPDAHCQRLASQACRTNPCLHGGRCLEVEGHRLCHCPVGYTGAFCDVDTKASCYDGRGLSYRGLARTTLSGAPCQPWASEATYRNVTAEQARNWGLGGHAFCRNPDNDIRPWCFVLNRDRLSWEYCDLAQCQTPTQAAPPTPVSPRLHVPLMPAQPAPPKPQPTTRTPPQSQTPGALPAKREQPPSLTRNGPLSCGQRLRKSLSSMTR
Target sequence (P00748 373-615 limits assumed): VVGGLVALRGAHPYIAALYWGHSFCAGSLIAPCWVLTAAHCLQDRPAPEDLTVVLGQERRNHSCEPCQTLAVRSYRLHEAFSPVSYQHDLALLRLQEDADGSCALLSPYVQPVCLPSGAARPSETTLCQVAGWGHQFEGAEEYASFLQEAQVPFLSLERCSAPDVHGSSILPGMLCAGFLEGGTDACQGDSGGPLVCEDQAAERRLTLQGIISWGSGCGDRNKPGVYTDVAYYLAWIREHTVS
m-calpain inh – inhibitors of pig calpain II; AID 1236; inhibition, % at 16 µM; actives 0.37% (n = 220,000); purified calpain II, fluorogenic peptide substrate, 30 min;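 active = inhibition above about 50%, limit read from the data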
FXIa inh 1536 – factor XIa (human) inhibition; P03951; actives 0.14% (n = 220,000); purified FXIa, Boc-Glu-Ala-Arg-AMC fluorogenic substrate; inhibition, % at 5 µM;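 active = inhibition of at least 40%; inactive = inhibition below 40%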;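 note: fluorescence of freed AMC excited at 355 nm; 0% = enzyme without compound and 100% = no enzyme blank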
KLK5 inh – blocks human kallikrein 5 protease activity | Q9Y337 | recombinant hK5, fluorogenic AMC substrate cleavage | inhibition, % at 5 µM | actives 0.59% (n = 210,000);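 active = inhibition of 40% or more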;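 note: 0% = enzyme controls without compound and 100% = no-enzyme blanks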
Furin inhibitor – human furin inhibition; inhibition, % at 20 µM or 30 µM; actives 0.061% (n = 220,000); purified furin, fluorogenic substrate cleavage; P09958; in the data active = inhibition above about 25%
thrombin 1536 – thrombin (human) inhibition; P00734; alpha-thrombin, Boc-VPR-AMC fluorogenic substrate cleavage; inhibition, % at 5 µM; actives 0.26% (n = 220,000);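 active = inhibition at or above 40%; inactive = inhibition below 40%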;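 note: 0% = enzyme with no compound and 100% = wells without enzyme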
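System – human alpha-thrombin · Medium – pH 7.5 Tris (50 mM) with NaCl 150 mM, Tween 20 0.05% · Compound – single-point dosing at 5 µM, 0.2% DMSO · Incubation – enzyme reaction carried out at room temperature · Technique – fluorescence of released AMC, ex 355 nm, em 460 nm · Read-out basis – % inhibition of thrombin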
Numbers without * were called inactive; x = not tested or not shown.

SMILES | FXIIa inh | m-calpain inh | FXIa inh 1536 | KLK5 inh | Furin inhibitor | thrombin 1536
CCN(CC)C(=O)Cn1cc(C(=O)C(=O)NCCCn2ccnc2)c2ccccc21 | 8 | -28 | -3 | 0 | -32 | 95*
Cc1nn(Cc2ccc(Cl)cc2Cl)c(C)c1NC(=O)c1nn(C)cc1Cl | 15 | 60* | 2 | 20 | -19 | 3
O=C1CC(O)(C(F)(F)F)Oc2c1ccc1ccccc21 (centres undefined) | 15 | -200 | 8 | 93* | -44 | 30
CCOC(=O)/C(C#N)=C/N=c1ccc(C)cn1C | 104* | 17 | 33 | 43* | 0 | 12
O=C1Nc2c(c(=O)[nH]c(=O)n2-c2ccccc2)C1(Nc1ncccn1)C(F)(F)F (centres undefined) | 32 | -6 | 15 | 156* | -22 | 13
Cn1c(-c2ccccc2)cnc1SCC(N)=O | 59* | 13 | 10 | 3 | -18 | -1
Cc1ccc(C(=O)Cn2nnc(-c3cccs3)n2)cc1 | 4 | -21 | -1 | 0 | -31 | -2
N#C/C(=C\C1CC=CCC1)c1nc2ccccc2[nH]1 (centres undefined) | 10 | -85 | 4 | -2 | -26 | 1
O=C(Nc1ccc(F)cc1)Nc1cc(OCC(F)(F)F)cc(OCC(F)(F)F)c1 | 55* | 25 | 16 | 30 | -24 | 25
O=C(Nc1ccc(N2CCN(C(=O)c3ccco3)CC2)c(Cl)c1)c1cc2ccccc2o1 | 8 | -35 | -4 | 40* | -25 | 2
O=C(NN1C(=O)c2ccccc2NC1c1ccco1)c1ccc(Br)cc1 (centres undefined) | 7 | -35 | -3 | -23 | -27 | 4
CCOC(=O)C1CCCN(S(=O)(=O)c2ccc(Br)c(OC)c2)C1 (centres undefined) | 16 | 16 | 15 | 6 | -18 | -5
COc1cc(NS(=O)(=O)c2ccc(NC(=S)NC(=O)c3sc4ccccc4c3Cl)cc2)nc(OC)n1 | 15 | 58* | 9 | -26 | -5 | -1
COc1ccccc1-c1cc(C(=O)NCc2ccco2)no1 | 24 | 12 | 11 | 48* | -20 | 5
COc1ccc2[nH]c(=O)c(CN(CCN(C)C)C(=O)NCc3ccccc3)cc2c1 | 11 | -76 | 2 | 5 | -33 | 2
CN(C)c1cc[n+](CC(=O)c2ccc(-c3ccccc3)cc2)cc1 | 2 | -1 | -4 | -10 | -24 | -1
Cc1oc(/N=C/c2ccc3c(c2)OCO3)c(C#N)c1C | 11 | 27 | -5 | -5 | -21 | 1
Cc1ccccc1OCC1CNC(=O)O1 (centres undefined) | 5 | -9 | -2 | -3 | -13 | -12
Cc1ccc(C)c(N2C(=O)CN=C2Nc2ccccc2Cl)c1 | 5 | -14 | 5 | 3 | 25* | -3
Cc1ccc(NC(=O)Cn2c(=O)n(CCCCC(=O)NCc3ccco3)c(=O)c3ccccc32)cc1 | 9 | 37 | -5 | -9 | -25 | -13
CC(C)(C)c1ccc(C(=O)CSc2nc3ccccc3c(=O)[nH]2)cc1 | 10 | 21 | 14 | 40* | -9 | 14
N#Cc1c(Cl)cccc1Oc1ccc(S(=O)(=O)Nc2ccccc2)cc1 | 3 | 51* | -7 | -4 | -1 | -10
CC(C)Cn1c(-c2ccc(Br)cc2)c[nH]c1=S | 12 | 75* | 3 | 6 | -11 | -3
Cn1c(SCC(=O)c2ccccc2)nnc1-c1ccncc1 | -2 | 3 | -4 | -16 | -33 | 5
Cc1nn2c(-c3ccncc3)ccnc2c1Cl | 10 | -26 | -2 | 0 | -26 | -4
SMILES | FXIIa inh | m-calpain inh | FXIa inh 1536 | KLK5 inh | Furin inhibitor | thrombin 1536
Cc1nn(Cc2ccccc2Cl)c(C)c1C(=O)Nc1nnc(C2CC2)s1 | 8 | 35 | 1 | -12 | -16 | 1
COc1ccc(N2C(=O)C3C(C2=O)C2C=CC3C23CC3)c([N+](=O)[O-])c1 (centres undefined) | 7 | 23 | -4 | -8 | -21 | 1
COc1ccc(N/C(=N\c2nc(C)cc(C)n2)NC(=O)C(C)C)cc1OC | 0 | -33 | -5 | 0 | -11 | 1
COc1cccc(Nc2nc(N)nc(CCl)n2)c1 | -2 | -45 | -5 | -5 | 9 | -15
Cc1ccc(C)c(-n2c(SCC(=O)N3CCCC3)nnc2-c2ccccn2)c1 | 29 | -2 | 17 | -12 | -16 | -12
CC1(C)CC(=O)C=C(N=CC2=C(O)CC(C)(C)CC2=O)C1 | 1 | -5 | 1 | 2 | -12 | -2
